This is an account of results in PMC11223518 (Science signaling, 2024).

For test [1], the system named is primary murine hippocampal neurons. The test is described as follows: Synaptic density. In kind it is cell-based, mouse. Particulars: K252a 200 nM or LY294002 1 μM, Syn3 0.2 μM, BDNF 25 ng/mL 24 hours; n = 20 neurons.
For test [2] the test system is unchanged. Description: PSD-95 puncta formation in vitro. In kind it is cell-based, mouse. To be noted: for effect of inhibitor on the effects of Syn3 (PSD-95 puncta): K252a 200 nM or LY294002 1 μM for 1 hour; for effect of inhibitor on the effects of Syn3 (PSD-95 puncta) / BDNF+Syn3–induced PSD-95 puncta formation with inhibitor: then Syn3 0.2 μM, BDNF 25 ng/mL 24 hours; for BDNF+Syn3–induced PSD-95 puncta formation with inhibitor: K252a 200 nM or LY294002 1 μM, n = 20 neurons. The method in brief:
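Primary murine hippocampal neurons were pretreated with test compound (0.2 µM) for 20 min, some first with K252a (200 nM) or LY294002 (1 µM) for 1 hour, then given BDNF for 24 hours. Cells were fixed in 4% paraformaldehyde for 15 min and blocked in 0.3% Triton X-100/5% goat serum. Primary antibody ran overnight at 4°C, secondary 2 hours at room temperature. Puncta were counted per 10-µm second-order dendrite 35–45 µm from the soma.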

The subject of test [3] is Akt, GSK3α/β, S6K, S6 phosphorylation in primary murine hippocampal neurons. The test is classed as cell-based, mouse. To be noted: K252a 200 nM or LY294002 1 μM for 1 hour, then Syn3 0.2 μM, BDNF 25 ng/mL 20 min; n = 5.
Test [4] relates to primary murine hippocampal neurons. Description: Dendritic spine density. The test is classed as cell-based, mouse. Particulars: K252a 200 nM or LY294002 1 μM, Syn3 0.2 μM, BDNF 25 ng/mL 24 hours; n = 15 neurons.
Test [5] deals with C57BL/6J mice, corticosterone model of depression. The test is described as follows: Sucrose preference test, corticosterone model. In kind it is in vivo, mouse. Particulars: corticosterone 20 mg/kg s.c. daily for 21 days. A digest of the protocol:
(§1)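 C57BL/6J mice, 4–5 weeks old, equal numbers male and female. Corticosterone emulsified in propylene glycol given s.c. daily between 10:00 and 12:00 for 21 days; controls got vehicle. Test compound then given i.p. (1 or 10 mg/kg; in one series 1 mg/kg with testing 12 hours later, n = 9 per group). Mice acclimated to the testing room for 30 min.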

For test [6] the test system is unchanged. Description: Forced swim test, corticosterone model. The test is classed as in vivo, mouse. Particulars: corticosterone 20 mg/kg s.c. daily for 21 days. A digest of the protocol: as §1
The test system is the same in test [7]. The test is described as follows: Tail suspension test, corticosterone model. In kind it is in vivo, mouse. Particulars: corticosterone 20 mg/kg s.c. daily for 21 days. A digest of the protocol: as §1
Test [8] concerns autophagy, BDNF-mTOR signaling pathway. To be noted: through the BDNF-mTOR signaling pathway; cited from earlier work.
Test [9] deals with patients with conventional, treatment-resistant depression. To be noted: single infusion of sub-anesthetic dose; cited from earlier work.
Test [10] has as its system insulin receptor signaling. Description: Insulin-induced Akt-S6K signaling in primary hippocampal neurons. In kind it is cell-based, mouse. Particulars: insulin 1 μg/mL, 20 min. The method in brief: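 Primary murine hippocampal neurons were pre-treated 20 min with test compound (0.2 µM) or vehicle, then with insulin (1 μg/mL) for 20 min. Cells were lysed in ice-cold RIPA for 30 min and centrifuged. Equal protein was run on SDS-PAGE and blotted to PVDF, blocked in 5% milk/TBS-T, then probed overnight at 4°C with primary antibodies and HRP secondaries. Data are mean ± SD.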

For test [11], the system named is TrkB signaling. Particulars: cited from earlier work.
Test [12] concerns platelet-derived growth factor (PDGF) receptor signaling. Description: PDGF-induced Akt-S6K signaling in primary hippocampal neurons. In kind it is cell-based, mouse. Particulars: PDGF-BB 25 ng/mL, 20 min.
The subject of test [13] is primary murine hippocampal neurons. The test is described as follows: Sholl analysis of dendritic complexity/neurite outgrowth. The test is classed as cell-based, mouse. To be noted: BDNF 25 ng/mL, 24h; n = 26 neurons.

For `COC(=O)[C@@]1(O)C[C@H]2O[C@]1(C)n1c3ccccc3c3c4c(c5c6ccccc6n2c5c31)C(=O)NC4` [K252a], the “effect of Syn3 on synaptic density with inhibitor” value in [1] was “blocked the effect of Syn3 on synaptic density”. Further, in [2], the “effect of inhibitor on the effects of Syn3 (PSD-95 puncta)” value is recorded as “blocked the effects of Syn3” and the “BDNF+Syn3–induced PSD-95 puncta formation with inhibitor” value was “reversed”. Besides, the “BDNF plus Syn3 stimulation of Akt and S6K phosphorylation with inhibitor” value in [3] is listed as “blocked”. In addition, the “density of dendritic spines, BDNF + Syn3 with inhibitor” value in test [4] was “reversed”.
As for `C[C@]12C[C@H](O)[C@H]3[C@@H](CCC4=CC(=O)CC[C@@]43C)[C@@H]1CC[C@@H]2C(=O)CO` [corticosterone], the “sucrose intake (effect of inducer)” value in test [5] was “decreased sucrose intake”. In addition, the “immobility time (effect of inducer), forced swim test” value in test [6] was “increased immobility time”. In addition, in [7], the “immobility time (effect of inducer), tail suspension test” value is on record as “increased immobility time”.
Consider `CN[C@]1(c2ccccc2Cl)CCCCC1=O` [esketamine], for which the autophagy entry in test [8] is recorded as “acts to inhibit autophagy”.
On to `CNC1(c2ccccc2Cl)CCCCC1=O` (centres unmarked) [ketamine], for which the “antidepressant effects in patients” value in [9] is “produces rapid antidepressant effects in patients with conventional, treatment-resistant depression”.
For `O=c1cc(N2CCOCC2)oc2c(-c3ccccc3)cccc12` [LY294002], in [1], the “effect of Syn3 on synaptic density with inhibitor” value was “blocked the effect of Syn3 on synaptic density”. Also, in [2], the “effect of inhibitor on the effects of Syn3 (PSD-95 puncta)” value is “blocked the effects of Syn3” and the “BDNF+Syn3–induced PSD-95 puncta formation with inhibitor” value was “reversed”. Also, in test [3], the “BDNF plus Syn3 stimulation of Akt and S6K phosphorylation with inhibitor” value is “blocked”. Moreover, the “density of dendritic spines, BDNF + Syn3 with inhibitor” value in [4] was “reversed”.
As for insulin: recombinant insulin, in test [10], the “Akt and S6K phosphorylation” value is “increased Akt and S6K phosphorylation”.
In the case of `O=c1cc(-c2ccccc2)oc2c(O)c(O)ccc12` [7,8-DHF, 7,8-dihydroxyflavone], the “TrkB signaling and antidepressant responses” value in [11] is “stimulates TrkB signaling and promotes rapid antidepressant responses”.

B1: PDGF: recombinant platelet-derived growth factor (protein, UniProt P01127 82-190, looked up)
Platelet-derived growth …: SLGSLTIAEPAMIAECKTRTEVFEISRRLIDRTNANFLVWPPCVEVQRCSGCCNNRNVQCRPTQVQLRPVQVRKIEIVRKKPIFKKATVTLEDHLACKCETVAAARPVT
Take B1: the “Akt and S6K phosphorylation” value in test [12] was “increased Akt and S6K phosphorylation”.

B2: brain-derived neurotrophic factor (protein, UniProt P23560 19-247, looked up)
Neurotrophic factor BDNF …: APMKEANIRGQGGLAYPGVRTHGTLESVNGPKAGSRGLTSLADTFEHVIEELLDEDQKVRPNEENNKDADLYTSRVMLSSQVPLEPPLLFLLEEYKNYLDAANMSMRVRRHSDPARRGELSVCDSISEWVTAADKKTAVDMSGGTVTVLEKVPVSKGQLKQYFYETKCNPMGYTKEGCRGIDKRHWNSQCRTTQSYVRALTMDSKKRIGWRFIRIDTSCVCTLTIKRGR
In the case of B2, the “dendritic complexity and number of neurite crossings” value in test [13] was “significantly enhanced dendritic complexity and the number of neurite crossings”. Besides, the “number of PSD-95 puncta” value in test [2] (BDNF 25 ng/mL, 24h) is recorded as “increased the number of PSD-95 puncta”.
